Experimental data: ChEMBL document CHEMBL3822362, “Effects of N-Substitutions on the Tetrahydroquinoline (THQ) Core of Mixed-Efficacy μ-Opioid Receptor (MOR)/δ-Opioid Receptor (DOR) Ligands” (J Med Chem, 2016)
Calls of active or inactive are those of the source.

Assays:
[1] = tested on: Mus musculus; assay: Antinociceptive activity in C57BL/6 mouse assessed as increase in latency time to tail flick at 1 to 10 mg/kg, ip measured at 30 min interval by warm water tail withdrawal assay; type: functional, organism-based
Method in brief: (§1)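 Adult male C57BL/6 mice, 20–30 g, 8–16 weeks. Saline ip, baseline read 30 min later. Then three increasing ip doses every 30 min, in water or 1:1:8 ethanol:Alkumuls:water, giving cumulative 1, 3.2 and 10 mg/kg. Tail tip (2–3 cm) put in 50 °C water 30 min after each injection; latency to withdraw or flick read, 20 s cutoff; n = 3.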

[2] = biological target: T1, Kappa-type opioid receptor (Homo sapiens, UniProt P41145); assay: Displacement of [3H]diprenorphine from human KOR expressed in CHO cell membranes after 1 hr by liquid scintillation counting
T1 sequence (P41145 whole entry): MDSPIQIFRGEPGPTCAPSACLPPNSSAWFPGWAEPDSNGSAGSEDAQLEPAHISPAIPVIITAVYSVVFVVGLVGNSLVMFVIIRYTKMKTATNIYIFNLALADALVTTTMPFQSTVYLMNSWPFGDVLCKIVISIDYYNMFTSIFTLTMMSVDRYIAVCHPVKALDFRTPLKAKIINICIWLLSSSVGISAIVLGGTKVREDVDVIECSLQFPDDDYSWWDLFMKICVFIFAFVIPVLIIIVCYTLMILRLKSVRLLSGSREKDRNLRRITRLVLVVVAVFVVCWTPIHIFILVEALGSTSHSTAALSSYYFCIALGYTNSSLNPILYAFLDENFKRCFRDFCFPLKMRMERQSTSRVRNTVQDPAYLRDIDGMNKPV
Method in brief: (§2)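 Membranes (20 μg protein/tube) in 50 mM Tris-HCl pH 7.4 with 0.2 nM [3H]diprenorphine and varying peptidomimetic concentrations, 1 h at room temperature to equilibrium. GF/C filtration, five buffer washes, scintillation counting. Nonspecific binding with 10 μM naloxone.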

[3] = biological target: T2, Delta-type opioid receptor (Rattus norvegicus, UniProt P33533); assay: Displacement of [3H]diprenorphine from rat DOR transfected in rat C6 cell membranes after 1 hr by liquid scintillation counting; method in brief: as §2
T2 sequence (P33533 whole entry): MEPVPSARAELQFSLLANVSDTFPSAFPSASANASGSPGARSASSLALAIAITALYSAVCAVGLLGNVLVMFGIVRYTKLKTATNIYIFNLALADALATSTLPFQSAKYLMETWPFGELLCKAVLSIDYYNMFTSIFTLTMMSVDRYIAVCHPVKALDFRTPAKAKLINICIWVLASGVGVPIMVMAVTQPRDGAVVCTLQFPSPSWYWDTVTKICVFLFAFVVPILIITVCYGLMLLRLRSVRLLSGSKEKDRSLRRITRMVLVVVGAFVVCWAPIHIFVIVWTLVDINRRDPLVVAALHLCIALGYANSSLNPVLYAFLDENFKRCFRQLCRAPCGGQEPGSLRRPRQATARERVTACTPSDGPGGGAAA

[4] = biological target: T3, Mu-type opioid receptor (Rattus norvegicus, UniProt P33535); assay: Displacement of [3H]diprenorphine from rat MOR transfected in rat C6 cell membranes after 1 hr by liquid scintillation counting; method in brief: as §2
T3 sequence (P33535 whole entry): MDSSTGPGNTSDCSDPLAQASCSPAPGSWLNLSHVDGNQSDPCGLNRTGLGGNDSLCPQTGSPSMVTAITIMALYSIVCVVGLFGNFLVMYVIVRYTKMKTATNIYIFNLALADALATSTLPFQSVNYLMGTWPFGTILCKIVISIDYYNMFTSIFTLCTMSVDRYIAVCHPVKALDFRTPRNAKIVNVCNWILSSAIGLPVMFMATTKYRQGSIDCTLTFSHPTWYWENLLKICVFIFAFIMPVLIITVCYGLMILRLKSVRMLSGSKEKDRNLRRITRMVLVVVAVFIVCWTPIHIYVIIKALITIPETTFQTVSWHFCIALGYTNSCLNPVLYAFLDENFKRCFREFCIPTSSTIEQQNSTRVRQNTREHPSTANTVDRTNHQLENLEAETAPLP

[5] = biological target: Mu-type opioid receptor (Rattus norvegicus) (UniProt P33535); assay: Agonist activity at rat MOR transfected in rat C6 cell membranes at 10 uM after 1 hr by [35S]GTPgammaS assay relative to DAMGO; type: functional
Mu-type opioid receptor (Rattus norvegicus), sequence (P33535 whole entry): as above
Method in brief: (§3)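 Membranes (10–20 μg protein) from cells grown to confluence in DMEM/10% FBS, incubated 1 h at 25 °C in 50 mM Tris-HCl, 100 mM NaCl, 5 mM MgCl2, pH 7.4 with 0.1 nM [35S]GTPγS, 30 μM GDP and varying peptidomimetic concentrations. Filtered on GF/C, counted by scintillation. % stimulation relative to 10 μM DAMGO (MOR), DPDPE (DOR) or U69,593 (KOR).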

[6] = biological target: T3, Mu-type opioid receptor; assay: Agonist activity at rat MOR transfected in rat C6 cell membranes after 1 hr by [35S]GTPgammaS assay; type: functional; method in brief: as §3
[7] = biological target: T2, Delta-type opioid receptor; assay: Agonist activity at rat DOR transfected in rat C6 cell membranes after 1 hr by [35S]GTPgammaS assay; type: functional; method in brief: as §3
[8] = biological target: T1, Kappa-type opioid receptor; assay: Agonist activity at human KOR expressed in CHO cell membranes at 10 uM after 1 hr by [35S]GTPgammaS assay relative to U69,593; type: functional; method in brief: as §3
[9] = biological target: T1, Kappa-type opioid receptor; assay: Agonist activity at human KOR expressed in CHO cell membranes after 1 hr by [35S]GTPgammaS assay; type: functional; method in brief: as §3
[10] = biological target: Delta-type opioid receptor (Rattus norvegicus) (UniProt P33533); assay: Agonist activity at rat DOR transfected in rat C6 cell membranes at 10 uM after 1 hr by [35S]GTPgammaS assay relative to DPDPE; type: functional; method in brief: as §3
Delta-type opioid receptor (Rattus norvegicus), sequence (P33533 whole entry): as the sequence (P33533 whole entry) above

[11] = tested on: Mus musculus; assay: Antinociceptive activity in C57BL/6 mouse assessed as time duration of action at 10 mg/kg, ip by warm water tail withdrawal assay; type: functional
Method in brief: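 Male C57BL/6 mice given a single 10 mg/kg ip dose. Tail-withdrawal latency in 50 °C water (2–3 cm tail tip, 20 s cutoff) read at varying times after dosing to follow duration of antinociception; n = 3.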

[12] = tested on: Mus musculus; assay: Antinociceptive activity in C57BL/6 mouse assessed as increase in latency time to tail flick at 1 to 3.2 mg/kg, ip measured at 30 min interval by warm water tail withdrawal assay; type: functional, organism-based; method in brief: as §1
[13] = tested on: Mus musculus; assay: Antinociceptive activity in C57BL/6 mouse assessed as latency time to tail flick at 10 mg/kg, ip measured at 30 min interval by warm water tail withdrawal assay; type: functional; method in brief: as §1

Structure (SMILES) | Activity [1] | Ki [2] [nM] | Ki [3] [nM] | Ki [4] [nM] | Emax [5] [%] | EC50 [6] [nM] | EC50 ([7]; c6) | Emax [8] | EC50 ([9]; read-out: EC50) [nM] | Emax [10] | EC50 ([9]; cho) | Time [11] [h] | Activity [12] | Time [13] [s] | EC50 ([7]; read-out: EC50) [nM]
Cc1cc(O)cc(C)c1C[C@H](N)C(=O)N[C@@H]1CCN(C(=O)c2ccccc2)c2ccc(Cc3ccccc3)cc21 | inactive | 39 | 0.24 | 0.08 | 74 | 2.6 | Not Active | 16% | 430 |  |  |  |  |  | 
Cc1cc(O)cc(C)c1C[C@H](N)C(=O)N[C@@H]1CCN(CC(=O)O)c2ccc(Cc3ccccc3)cc21 |  | 280 | 67 | 4.4 | 87 | 78 | Not Active | inactive |  | inactive | Not Active |  |  |  | 
Cc1cc(O)cc(C)c1C[C@H](N)C(=O)N[C@@H]1CCNc2ccc(Cc3ccccc3)cc21 |  |  |  |  |  |  |  |  |  |  |  | 1 | inactive |  | 
COC(=O)N1CC[C@@H](NC(=O)[C@@H](N)Cc2c(C)cc(O)cc2C)c2cc(Cc3ccc4ccccc4c3)ccc21 | inactive | 190 | 1 | 0.32 | 110 | 0.39 | Not Active |  |  |  | Not Active |  |  |  | 
Cc1cc(O)cc(C)c1C[C@H](N)C(=O)N[C@@H]1CCN(C(=O)C2CC2)c2ccc(Cc3ccccc3)cc21 |  | 25 | 0.35 | 0.1 | 88 | 1.8 |  | 32% | 1000 | 69% |  |  |  | 11 | 10
CCOC(=O)CN1CC[C@@H](NC(=O)[C@@H](N)Cc2c(C)cc(O)cc2C)c2cc(Cc3ccccc3)ccc21 |  | 15 | 0.58 | 0.37 | 79 | 5.1 |  | 24% | > 1300 | 34% |  |  |  |  | 15
COC(=O)N1CC[C@@H](NC(=O)[C@@H](N)Cc2c(C)cc(O)cc2C)c2cc(Cc3ccccc3)ccc21 |  | 29 | 0.51 | 0.19 | 95 | 0.78 |  | 28% | 250 | 40% |  | 1 |  | 20 | 14
Cc1cc(O)cc(C)c1C[C@H](N)C(=O)N[C@@H]1CCN(C(=O)C2CCC2)c2ccc(Cc3ccccc3)cc21 | inactive | 56 | 0.15 | 0.23 | 94 | 2.1 |  | inactive |  | 58% | Not Active |  |  |  | 5.1
CCC(=O)N1CC[C@@H](NC(=O)[C@@H](N)Cc2c(C)cc(O)cc2C)c2cc(Cc3ccccc3)ccc21 |  | 40 | 1.1 | 0.12 | 96 | 3.9 |  | 32% | 880 | 58% |  |  |  |  | 32
CCCC(=O)N1CC[C@@H](NC(=O)[C@@H](N)Cc2c(C)cc(O)cc2C)c2cc(Cc3ccccc3)ccc21 |  | 50 | 1 | 0.1 | 53 | 3.5 |  | 22% | > 1200 | 44% |  |  |  |  | 8.1
CCCC(=O)N1CC[C@@H](NC(=O)[C@@H](N)Cc2c(C)cc(O)cc2C)c2cc(Cc3ccc4ccccc4c3)ccc21 | inactive | 64 | 0.8 | 0.14 | 92 | 0.9 | Not Active | inactive |  | inactive | Not Active |  |  |  | 
CC(=O)N1CC[C@@H](NC(=O)[C@@H](N)Cc2c(C)cc(O)cc2C)c2cc(Cc3ccccc3)ccc21 | inactive |  |  |  |  |  |  |  |  |  |  |  |  |  | 
COCC(=O)N1CC[C@@H](NC(=O)[C@@H](N)Cc2c(C)cc(O)cc2C)c2cc(Cc3ccccc3)ccc21 | inactive | 34 | 2.1 | 0.15 | 91 | 3 |  | 38% | > 1700 | 47% |  |  |  |  | 67
Cc1cc(O)cc(C)c1C[C@H](N)C(=O)N[C@@H]1CCN(C(=O)C(C)C)c2ccc(Cc3ccccc3)cc21 | inactive | 76 | 0.53 | 0.38 | 95 | 9.6 |  | 41% | > 1300 | 52% |  |  |  |  | 25
Cc1cc(O)cc(C)c1C[C@H](N)C(=O)N[C@@H]1CCN(CC(N)=O)c2ccc(Cc3ccccc3)cc21 | inactive | 4.3 | 2 | 0.23 | 99 | 1.5 |  | 49% | 380 | 34% |  |  |  |  | 270
CCC(=O)N1CC[C@@H](NC(=O)[C@@H](N)Cc2c(C)cc(O)cc2C)c2cc(Cc3ccc4ccccc4c3)ccc21 | inactive | 58 | 0.21 | 0.28 | 75 | 13 | Not Active | 15% | > 1400 |  |  |  |  |  | 
